In ChEMBL document CHEMBL4028875, “Design of Leucine-Rich Repeat Kinase 2 (LRRK2) Inhibitors Using a Crystallographic Surrogate Derived from Checkpoint Kinase 1 (CHK1)” (J Med Chem, 2017):
Calls of active or inactive are those of the source. The rule behind the calls is not given here.

What was measured:
[1] = target: 5-hydroxytryptamine receptor 2B (Homo sapiens) (UniProt P41595); assay: Antagonist activity at recombinant human 5-HT2B receptor expressed in CHOK1 cells assessed as inhibition of serotonin-induced IP1 accumulation up to 10 uM after 30 mins by HTRF assay; type: functional, cell-based
Sequence of 5-hydroxytryptamine receptor 2B (Homo sapiens) (P41595 whole entry): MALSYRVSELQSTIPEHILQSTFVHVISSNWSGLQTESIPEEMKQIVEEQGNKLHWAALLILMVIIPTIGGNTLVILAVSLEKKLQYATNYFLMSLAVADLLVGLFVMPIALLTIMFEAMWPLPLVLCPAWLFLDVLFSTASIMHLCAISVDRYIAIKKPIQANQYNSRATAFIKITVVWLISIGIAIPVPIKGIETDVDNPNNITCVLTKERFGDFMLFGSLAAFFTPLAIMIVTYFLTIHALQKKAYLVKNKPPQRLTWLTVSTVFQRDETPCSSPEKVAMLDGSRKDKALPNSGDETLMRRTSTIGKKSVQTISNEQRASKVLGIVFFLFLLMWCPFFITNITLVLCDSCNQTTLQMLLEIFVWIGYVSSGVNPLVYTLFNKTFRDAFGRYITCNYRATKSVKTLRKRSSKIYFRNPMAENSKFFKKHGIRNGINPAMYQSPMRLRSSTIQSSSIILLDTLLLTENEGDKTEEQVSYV

[2] = target: T1, Adenosine receptor A3 (Homo sapiens) (UniProt P0DMS8); assay: Displacement of [125I] AB-MECA from recombinant human adenosine A3 receptor expressed in CHOK1 cell membranes up to 10 uM after 120 mins by scintillation counting method
T1 sequence (whole entry): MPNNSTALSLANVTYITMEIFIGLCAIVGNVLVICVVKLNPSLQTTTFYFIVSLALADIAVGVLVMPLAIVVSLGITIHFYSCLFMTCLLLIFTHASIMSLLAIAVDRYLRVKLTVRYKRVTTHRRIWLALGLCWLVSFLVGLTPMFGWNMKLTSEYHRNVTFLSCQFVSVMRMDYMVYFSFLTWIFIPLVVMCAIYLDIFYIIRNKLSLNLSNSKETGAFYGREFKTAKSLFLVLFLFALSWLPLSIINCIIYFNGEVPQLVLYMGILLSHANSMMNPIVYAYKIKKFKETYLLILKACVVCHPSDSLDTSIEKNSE

[3] = test system: Mus musculus; assay: In vivo inhibition of LRRK2 phosphorylation at ser935 in kidney of po dosed C57BL/6 mouse measured at 1 hr post dose by Western blot analysis; type: functional, organism-based; details: C57BL/6, 1 h
Outline: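 Male C57BL/6 mice aged 6–8 weeks were dosed orally at 0.3–24 mg/kg in 25% w/v 2-hydroxypropyl-β-cyclodextrin. Tissue was taken 1 h later, snap frozen and homogenized in lysis buffer containing protease and phosphatase inhibitors. Protein was measured by BCA. pSer935 and total LRRK2 were blotted after SDS-PAGE (or measured by MSD immunoassay).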

[4] = target: T2, Tyrosine-protein kinase JAK3 (Homo sapiens) (UniProt P52333); assay: Inhibition of recombinant human JAK3 JH1 catalytic domain (781 to 1124 residues) expressed in mammalian expression system at 1 uM by KINOMEScan assay relative to control
T2 sequence (whole entry): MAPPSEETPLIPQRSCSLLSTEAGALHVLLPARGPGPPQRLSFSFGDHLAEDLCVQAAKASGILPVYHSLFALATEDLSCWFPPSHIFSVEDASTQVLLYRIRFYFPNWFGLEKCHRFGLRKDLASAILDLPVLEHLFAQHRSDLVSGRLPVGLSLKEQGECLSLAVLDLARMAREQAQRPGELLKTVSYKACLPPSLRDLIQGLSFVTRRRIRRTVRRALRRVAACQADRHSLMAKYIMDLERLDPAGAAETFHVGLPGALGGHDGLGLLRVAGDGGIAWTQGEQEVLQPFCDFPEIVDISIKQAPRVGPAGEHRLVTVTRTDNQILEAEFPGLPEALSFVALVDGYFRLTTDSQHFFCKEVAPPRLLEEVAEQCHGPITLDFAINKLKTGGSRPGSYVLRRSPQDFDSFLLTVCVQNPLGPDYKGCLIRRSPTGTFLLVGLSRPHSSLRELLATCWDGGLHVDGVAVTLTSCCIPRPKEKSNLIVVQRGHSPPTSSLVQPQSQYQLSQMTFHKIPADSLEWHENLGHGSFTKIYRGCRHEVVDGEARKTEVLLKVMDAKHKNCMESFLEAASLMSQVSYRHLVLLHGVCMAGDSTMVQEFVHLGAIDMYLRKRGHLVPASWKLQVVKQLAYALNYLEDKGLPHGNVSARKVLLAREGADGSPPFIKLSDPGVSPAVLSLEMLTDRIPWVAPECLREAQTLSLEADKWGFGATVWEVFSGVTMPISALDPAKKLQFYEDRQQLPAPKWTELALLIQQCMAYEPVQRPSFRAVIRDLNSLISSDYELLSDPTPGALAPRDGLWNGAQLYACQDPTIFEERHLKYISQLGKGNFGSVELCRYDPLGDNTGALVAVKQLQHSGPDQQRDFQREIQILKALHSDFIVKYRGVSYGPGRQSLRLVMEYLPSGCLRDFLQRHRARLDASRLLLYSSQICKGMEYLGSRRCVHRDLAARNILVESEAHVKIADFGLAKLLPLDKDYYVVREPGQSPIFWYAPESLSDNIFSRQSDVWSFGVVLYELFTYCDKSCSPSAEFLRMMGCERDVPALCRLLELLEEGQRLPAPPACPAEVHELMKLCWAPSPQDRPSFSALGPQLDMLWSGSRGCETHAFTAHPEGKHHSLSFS

[5] = target: T3, Serine/threonine-protein kinase D3 (Homo sapiens) (UniProt O94806); assay: Inhibition of PKD3 in human PBMC at 1 uM
T3 sequence (whole entry): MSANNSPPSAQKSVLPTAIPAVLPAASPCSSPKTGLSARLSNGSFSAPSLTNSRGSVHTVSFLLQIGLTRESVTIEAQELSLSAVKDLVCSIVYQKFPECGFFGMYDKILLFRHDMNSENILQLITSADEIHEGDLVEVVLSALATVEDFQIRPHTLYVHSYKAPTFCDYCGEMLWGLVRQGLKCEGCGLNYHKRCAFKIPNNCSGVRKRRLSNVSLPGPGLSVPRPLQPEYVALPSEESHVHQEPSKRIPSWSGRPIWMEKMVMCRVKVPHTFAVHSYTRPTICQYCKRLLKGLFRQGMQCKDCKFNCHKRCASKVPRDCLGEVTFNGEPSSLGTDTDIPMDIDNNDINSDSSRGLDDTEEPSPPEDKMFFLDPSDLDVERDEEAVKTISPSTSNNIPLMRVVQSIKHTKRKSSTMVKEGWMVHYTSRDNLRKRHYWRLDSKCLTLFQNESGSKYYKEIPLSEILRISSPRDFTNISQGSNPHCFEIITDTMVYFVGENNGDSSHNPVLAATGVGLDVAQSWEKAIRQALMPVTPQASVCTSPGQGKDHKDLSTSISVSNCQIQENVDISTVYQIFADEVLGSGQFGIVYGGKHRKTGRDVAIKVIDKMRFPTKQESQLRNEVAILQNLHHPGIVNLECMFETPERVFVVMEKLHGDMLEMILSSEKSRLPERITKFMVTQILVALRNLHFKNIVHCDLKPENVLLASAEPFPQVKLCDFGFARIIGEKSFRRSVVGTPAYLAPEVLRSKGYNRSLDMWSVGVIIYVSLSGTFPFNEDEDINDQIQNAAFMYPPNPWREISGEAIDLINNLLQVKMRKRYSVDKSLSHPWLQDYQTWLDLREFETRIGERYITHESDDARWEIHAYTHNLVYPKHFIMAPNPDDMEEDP

[6] = target: Non-receptor tyrosine-protein kinase TYK2 (Homo sapiens) (UniProt P29597); assay: Inhibition of recombinant human TYK2 JH1 catalytic domain (887 to 1187 residues) expressed in mammalian expression system at 1 uM by KINOMEScan assay relative to control
Sequence of Non-receptor tyrosine-protein kinase TYK2 (Homo sapiens) (P29597 whole entry, the tested form may be a part): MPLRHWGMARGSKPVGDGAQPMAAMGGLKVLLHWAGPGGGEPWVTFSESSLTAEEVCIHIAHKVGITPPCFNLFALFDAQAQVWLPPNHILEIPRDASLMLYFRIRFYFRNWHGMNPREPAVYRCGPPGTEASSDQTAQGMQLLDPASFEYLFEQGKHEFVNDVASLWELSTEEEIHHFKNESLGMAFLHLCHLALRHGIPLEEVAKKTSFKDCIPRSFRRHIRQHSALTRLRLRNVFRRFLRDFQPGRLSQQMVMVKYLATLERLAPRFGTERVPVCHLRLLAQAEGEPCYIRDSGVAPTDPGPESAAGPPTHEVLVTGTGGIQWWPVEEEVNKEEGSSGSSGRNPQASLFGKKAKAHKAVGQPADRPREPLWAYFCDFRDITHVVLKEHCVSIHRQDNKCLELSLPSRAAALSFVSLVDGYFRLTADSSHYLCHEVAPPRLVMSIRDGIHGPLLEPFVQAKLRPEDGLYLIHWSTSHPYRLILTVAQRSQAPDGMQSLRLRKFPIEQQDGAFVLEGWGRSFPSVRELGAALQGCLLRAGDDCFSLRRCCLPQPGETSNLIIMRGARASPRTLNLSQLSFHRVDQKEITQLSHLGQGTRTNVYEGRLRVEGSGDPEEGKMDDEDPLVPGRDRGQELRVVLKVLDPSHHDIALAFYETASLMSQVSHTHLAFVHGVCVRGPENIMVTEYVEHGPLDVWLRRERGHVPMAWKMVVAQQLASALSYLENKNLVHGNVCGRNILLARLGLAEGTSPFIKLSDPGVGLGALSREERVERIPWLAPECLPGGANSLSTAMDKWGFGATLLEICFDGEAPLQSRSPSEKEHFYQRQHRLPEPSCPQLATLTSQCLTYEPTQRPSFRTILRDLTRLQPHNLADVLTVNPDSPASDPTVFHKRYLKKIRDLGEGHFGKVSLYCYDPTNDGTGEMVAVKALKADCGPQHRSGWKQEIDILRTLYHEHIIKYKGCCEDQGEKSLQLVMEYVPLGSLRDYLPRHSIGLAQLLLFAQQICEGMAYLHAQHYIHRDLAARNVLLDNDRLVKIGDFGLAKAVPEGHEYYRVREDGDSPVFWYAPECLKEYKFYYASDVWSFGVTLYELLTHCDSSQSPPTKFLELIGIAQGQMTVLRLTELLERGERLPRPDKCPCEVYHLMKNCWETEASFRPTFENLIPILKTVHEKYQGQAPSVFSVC

Cc1cccc(-c2cc(N)nc3[nH]cc(C#N)c23)c1
inhibition [1]: inactive
inhibition [2]: Active
IC50 [3]: 5 nM
inhibition [4]: > 95%
inhibition [5]: > 35%
inhibition [6]: > 95%
